# Experimental data: ChEMBL document CHEMBL1165943, “Design and synthesis of new anticancer pyrimidines with multiple-kinase inhibitory effect” (Bioorg Med Chem, 2010)
# Activity calls are given as the source filed them. The rule behind the calls is not given here.
# Key:
# [1] = system: MDA-MB-468; test: Cytotoxicity against human MDA-MB-468 cells assessed as cell growth at 100 nM after 48 hrs by sulforhodamine B assay; assay type: functional; details: MDA-MB-468, 48 h, read-out: Activity
# [2] = system: NCI-H460; test: Cytotoxicity against human NCI-H460 cells assessed as cell growth at 100 nM after 48 hrs by sulforhodamine B assay; assay type: functional; details: NCI-H460, 48 h, read-out: Activity
# [3] = system: 786-0; test: Cytotoxicity against human 786-0 cells assessed as cell growth at 0.001 uM after 48 hrs by sulforhodamine B assay; assay type: functional; details: 786-0, 48 h, read-out: Activity
# Method in brief: (§1)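 Cells grown in RPMI 1640 with 5% FBS and 2 mM L-glutamine, seeded at 5,000–40,000 cells/well by doubling time. Time-zero plates TCA-fixed after 24 h. Five concentrations (10-fold or half-log dilutions from DMSO stock) added; 48 h at 37 °C, 5% CO2. Cold TCA fixation (final 10%, 60 min, 4 °C), 0.4% SRB stain, dye solubilized in 10 mM trizma base, A515.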
# [4] = system: SK-MEL-5; test: Cytotoxicity against human SK-MEL-5 cells assessed as cell growth at 100 nM after 48 hrs by sulforhodamine B assay; assay type: functional; details: SK-MEL-5, 48 h, read-out: Activity
# [5] = system: OVCAR-4; test: Cytotoxicity against human OVCAR4 cells assessed as cell growth at 1 uM after 48 hrs by sulforhodamine B assay; assay type: functional; details: OVCAR-4, 48 h, read-out: Activity
# [6] = system: 786-0; test: Cytotoxicity against human 786-0 cells assessed as cell growth at 10 uM after 48 hrs by sulforhodamine B assay; assay type: functional; details: 786-0, 48 h, read-out: Activity; method in brief: as §1
# [7] = system: HL-60(TB); test: Cytotoxicity against human HL-60(TB) cells assessed as cell growth at 0.01 uM after 48 hrs by sulforhodamine B assay; assay type: functional; details: HL-60, 48 h, read-out: Activity
# Method in brief: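 Five-concentration HL-60(TB) test in RPMI 1640 with 5% FBS and 2 mM L-glutamine. Cells are plated at 5,000–40,000/well and a TCA-fixed time-zero plate is read at drug addition after 24 h. Drug is dissolved in DMSO and given as five 10-fold or ½log dilutions for 48 h at 37 °C, 5% CO2. Settled cells are fixed with TCA, stained with SRB and read at 515 nm.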
# [8] = system: NCI-H23; test: Growth inhibition of human NCI-H23 cells after 48 hrs by sulforhodamine B assay; assay type: functional, cell-based; details: NCI-H23, 48 h; for CC50: read-out: LC50 (the source's name)
# Method in brief: (§2)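 Cells grown in RPMI 1640 with 5% FBS and 2 mM L-glutamine, seeded at 5,000–40,000 cells/well according to doubling time. After 24 h, time-zero plates are TCA-fixed. Five concentrations (10-fold or ½log dilutions, DMSO stocks) are applied for 48 h at 37 °C, 5% CO₂. Cells are TCA-fixed, SRB-stained and read at 515 nm. IC₅₀ is taken from [(Ti−Tz)/(C−Tz)]×100 = 50.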
# [9] = system: T47D; test: Cytotoxicity against human T47D cells assessed as cell growth at 10 uM after 48 hrs by sulforhodamine B assay; assay type: functional; details: read-out: Activity
# [10] = system: NCI-H460; test: Cytotoxicity against human NCI-H460 cells assessed as cell growth at 1 uM after 48 hrs by sulforhodamine B assay; assay type: functional; details: NCI-H460, 48 h, read-out: Activity
# [11] = system: MDA-MB-468; test: Growth inhibition of human MDA-MB-468 cells after 48 hrs by sulforhodamine B assay; assay type: functional, cell-based; details: MDA-MB-468, 48 h; method in brief: as §2
# [12] = system: NCI/ADR-RES; test: Cytotoxicity against human NCI/ADR-RES cells assessed as cell growth at 100 nM after 48 hrs by sulforhodamine B assay; assay type: functional; details: read-out: Activity
# [13] = system: SNB-19; test: Growth inhibition of human SNB19 cells after 48 hrs by sulforhodamine B assay; assay type: functional, cell-based; details: SNB-19, 48 h; for CC50: read-out: LC50 (the source's name); method in brief: as §2
# [14] = system: SW-620; test: Cytotoxicity against human SW620 cells assessed as cell growth at 0.01 uM after 48 hrs by sulforhodamine B assay; assay type: functional; details: SW-620, 48 h, read-out: Activity
# [15] = system: DU-145; test: Cytotoxicity against human DU145 cells assessed as cell growth at 0.01 uM after 48 hrs by sulforhodamine B assay; assay type: functional; details: DU-145, 48 h, read-out: Activity
# [16] = system: UO-31; test: Cytotoxicity against human UO31 cells assessed as cell growth at 10 uM after 48 hrs by sulforhodamine B assay; assay type: functional; details: UO-31, 48 h, read-out: Activity
# [17] = system: HOP-62; test: Cytotoxicity against human HOP62 cells assessed as cell growth at 10 uM after 48 hrs by sulforhodamine B assay; assay type: functional; details: HOP-62, 48 h, read-out: Activity
# [18] = Cytotoxicity against human Hs 578T cells assessed as cell growth at 100 nM after 48 hrs by sulforhodamine B assay; assay type: functional; details: read-out: Activity
# [19] = system: 786-0; test: Cytotoxicity against human 786-0 cells assessed as cell growth at 1 uM after 48 hrs by sulforhodamine B assay; assay type: functional; details: 786-0, 48 h, read-out: Activity; method in brief: as §1
# [20] = system: NCI/ADR-RES; test: Cytotoxicity against human NCI/ADR-RES cells assessed as cell growth at 10 uM after 48 hrs by sulforhodamine B assay; assay type: functional; details: read-out: Activity
# [21] = system: RXF 393; test: Growth inhibition of human RXF393 cells after 48 hrs by sulforhodamine B assay; assay type: functional, cell-based; method in brief: as §2
# [22] = system: IGROV-1; test: Growth inhibition of human IGROV1 cells after 48 hrs by sulforhodamine B assay; assay type: functional, cell-based; details: IGROV-1, 48 h; for CC50: read-out: LC50 (the source's name); method in brief: as §2
# [23] = system: SF-295; test: Cytotoxicity against human SF295 cells assessed as cell growth at 100 nM after 48 hrs by sulforhodamine B assay; assay type: functional; details: SF-295, 48 h, read-out: Activity
# [24] = system: MOLT-4; test: Cytotoxicity against human MOLT4 cells assessed as cell growth at 10 uM after 48 hrs by sulforhodamine B assay; assay type: functional; details: MOLT-4, 48 h, read-out: Activity
# [25] = system: UACC-62; test: Cytotoxicity against human UACC62 cells assessed as cell growth at 0.01 uM after 48 hrs by sulforhodamine B assay; assay type: functional; details: UACC-62, 48 h, read-out: Activity
# [26] = system: Malme-3M; test: Cytotoxicity against human MALME-3M cells assessed as cell growth at 0.001 uM after 48 hrs by sulforhodamine B assay; assay type: functional; details: read-out: Activity
# [27] = system: 786-0; test: Cytotoxicity against human 786-0 cells assessed as cell growth at 100 nM after 48 hrs by sulforhodamine B assay; assay type: functional; details: 786-0, 48 h, read-out: Activity; method in brief: as §1
# [28] = system: MDA-MB-468; test: Cytotoxicity against human MDA-MB-468 cells assessed as cell growth at 0.001 uM after 48 hrs by sulforhodamine B assay; assay type: functional; details: MDA-MB-468, 48 h, read-out: Activity
# [29] = system: MDA-MB-468; test: Cytotoxicity against human MDA-MB-468 cells assessed as cell growth at 0.01 uM after 48 hrs by sulforhodamine B assay; assay type: functional; details: MDA-MB-468, 48 h, read-out: Activity
# [30] = system: U-251; test: Cytotoxicity against human U251 cells assessed as cell growth at 0.001 uM after 48 hrs by sulforhodamine B assay; assay type: functional; details: U-251, 48 h, read-out: Activity
# [31] = system: SW-620; test: Cytotoxicity against human SW620 cells assessed as cell growth at 100 nM after 48 hrs by sulforhodamine B assay; assay type: functional; details: SW-620, 48 h, read-out: Activity
structure (smiles),measurement,setting,value
CC(=O)Nc1cccc(-c2ccc(-c3ccnc(NC(=O)Nc4cc(C(F)(F)F)cc(C(F)(F)F)c4)n3)cn2)c1.Cl,growth at 0.1 µM,[1],47%
same,growth at 0.1 µM,[2],79%
same,growth at 0.001 µM,[3],96%
same,growth at 0.1 µM,[4],73%
same,growth at 1 µM,[5],4%
same,growth at 10 µM,[6],100%
same,growth at 0.01 µM,[7],90%
same,GI50,[8],2.24 µM
same,IC50,[8],2.24 µM
same,TGI,[8],6.94 µM
same,CC50,[8],43.8 µM
same,growth at 10 µM,[9],-14%
same,growth at 1 µM,[10],-14%
same,GI50,[11],0.837 µM
same,IC50,[11],0.837 µM
same,LC50,[11],5.85 µM
same,TGI,[11],2.35 µM
same,growth at 0.1 µM,[12],93%
same,GI50,[13],4.57 µM
same,IC50,[13],4.57 µM
same,TGI,[13],17.8 µM
same,CC50,[13],47.4 µM
same,growth at 0.01 µM,[14],95%
same,growth at 0.01 µM,[15],95%
same,growth at 10 µM,[16],-75%
same,growth at 10 µM,[17],-36%
same,growth at 0.1 µM,[18],97%
same,growth at 1 µM,[19],25%
same,growth at 10 µM,[20],8%
same,LC50,[21],inactive
same,TGI,[21],inactive
same,IC50,[21]; rxf 393,Not Active
same,GI50,[22],2.68 µM
same,IC50,[22],2.68 µM
same,TGI,[22],9.46 µM
same,CC50,[22],> 100 µM
same,growth at 0.1 µM,[23],57%
same,growth at 10 µM,[24],11%
same,growth at 0.01 µM,[25],92%
same,growth at 0.001 µM,[26],92%
same,growth at 0.1 µM,[27],62%
same,growth at 0.001 µM,[28],99%
same,growth at 0.01 µM,[29],86%
same,growth at 0.001 µM,[30],98%
same,growth at 0.1 µM,[31],97%
CC(=O)c1ccccc1-c1ccc(-c2ccnc(NC(=O)Nc3cc(N4CCOCC4)cc(C(F)(F)F)c3)n2)cn1,growth at 0.1 µM,[1],103%
same,growth at 0.1 µM,[2],91%
same,growth at 0.001 µM,[3],103%
same,growth at 0.1 µM,[4],84%
same,growth at 1 µM,[5],48%
same,growth at 10 µM,[6],10%
same,growth at 0.01 µM,[7],87%
same,GI50,[8],2.95 µM
same,IC50,[8],> 100 µM
same,TGI,[8],> 100 µM
same,CC50,[8],> 100 µM
same,growth at 10 µM,[9],66%
same,growth at 1 µM,[10],61%
same,GI50,[11],> 100 µM
same,IC50,[11],> 100 µM
same,LC50,[11],> 100 µM
same,TGI,[11],> 100 µM
same,growth at 0.1 µM,[12],75%
same,GI50,[13],9.04 µM
same,IC50,[13],38.7 µM
same,TGI,[13],> 100 µM
same,CC50,[13],> 100 µM
same,growth at 0.01 µM,[14],106%
same,growth at 0.01 µM,[15],97%
same,growth at 10 µM,[16],86%
same,growth at 10 µM,[17],19%
same,growth at 0.1 µM,[18],77%
same,growth at 1 µM,[19],55%
same,growth at 10 µM,[20],69%
same,LC50,[21],inactive
same,GI50,"[21]; Homo sapiens, RXF 393, 48 h",> 100 µM
same,TGI,"[21]; Homo sapiens, RXF 393, 48 h",3.5 µM
same,IC50,"[21]; Homo sapiens, RXF 393, 48 h, read-out: IC50",1.27 µM
same,GI50,[22],> 100 µM
same,IC50,[22],6.18 µM
same,TGI,[22],> 100 µM
same,CC50,[22],> 100 µM
same,growth at 0.1 µM,[23],88%
same,growth at 10 µM,[24],101%
same,growth at 0.01 µM,[25],94%
same,growth at 0.001 µM,[26],94%
same,growth at 0.1 µM,[27],98%
same,growth at 0.001 µM,[28],97%
same,growth at 0.01 µM,[29],105%
same,growth at 0.001 µM,[30],93%
same,growth at 0.1 µM,[31],93%
